Data: ChEMBL document CHEMBL3091410, “Enmein-type 6,7-seco-ent-kauranoids from Isodon sculponeatus” (J Nat Prod, 2013)

How the values were obtained:
SW480 [1] = test: Cytotoxicity against human SW480 cells after 48 hrs by MTS assay; type: functional, cell-based; details: SW480, 48 h
How it was run: (§1)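 Lines obtained from ATCC, grown in RPMI-1640 or DMEM with 10% FBS at 37 °C, 5% CO2. Adherent cells seeded at 1 × 10^5 cells/mL and allowed to attach 12 h; suspension cells seeded just before dosing. Range of concentrations tested in triplicate for 48 h. MTS then added for 4 h at 37 °C, cells lysed in 20% SDS-50% DMF, OD read at 490 nm. IC50 by Reed and Muench method.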

HL-60 = test: Cytotoxicity against human HL60 cells after 48 hrs by MTS assay; type: functional, cell-based; details: HL-60, 48 h; how it was run: as §1
A549 = test: Cytotoxicity against human A549 cells after 48 hrs by MTS assay; type: functional, cell-based; details: A549, 48 h; how it was run: as §1
MCF7 = test: Cytotoxicity against human MCF7 cells after 48 hrs by MTS assay; type: functional, cell-based; details: MCF7, 48 h; how it was run: as §1
SMMC-7721 = test: Cytotoxicity against human SMMC7721 cells after 48 hrs by MTS assay; type: functional, cell-based; details: SMMC-7721, 48 h; how it was run: as §1
RAW264.7 = test: Inhibition of LPS-stimulated NO production in mouse RAW264.7 cells after 18 hrs by Griess assay; type: functional, cell-based; details: RAW264.7, 18 h
How it was run: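 RAW264.7 macrophages, 2 × 10^5 cells/well in RPMI 1640 with 10% FBS, preincubated 24 h. Serial dilutions up to 25 μM (DMSO stock diluted in medium) given with 1 μg/mL LPS for 18 h. Supernatant mixed 1:1 with Griess reagent, in triplicate, 5 min; absorbance at 570 nm. Parallel MTS viability check under the same 18 h conditions.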

SW480 [2] = test: Potency index, ratio of cisplatin IC50 to compound IC50 for human SW480 cells; type: functional

C=C1[C@@H]2C=C[C@@H]3[C@](C2)(C(=O)O[C@H]2CCC(C)(C)[C@H]4[C@H](O)OC[C@@]243)[C@@H]1O showed an IC50 (SW480 [1]) of over 40 µM, an IC50 (HL-60) of over 40 µM and an IC50 (A549) of over 40 µM. The IC50 (MCF7) was over 40 µM and the IC50 (SMMC-7721) was over 40 µM.
For C=C1[C@@H]2CC[C@@H]3[C@](C2)(C(=O)O[C@H]2CCC(C)(C)[C@H]4[C@H](O)OC[C@@]243)[C@@H]1O, the IC50 (SW480 [1]) was over 40 µM, the IC50 (HL-60) was over 40 µM and the IC50 (A549) was over 40 µM. For the same compound, the IC50 (MCF7) was over 40 µM and the IC50 (SMMC-7721) was over 40 µM.
With C=C1[C@H]2C[C@@]3(C(=O)O[C@H]4CCC(C)(C)[C@H]5[C@H](O)OC[C@@]45[C@@H]3[C@@H]3O[C@@H]32)[C@@H]1O the IC50 (SW480 [1]) was over 40 µM, the IC50 (HL-60) was over 40 µM and the IC50 (A549) was over 40 µM. For the same compound, the IC50 (MCF7) was over 40 µM and the IC50 (SMMC-7721) was over 40 µM.
C=C1C(=O)[C@]23C[C@H]1CC[C@H]2[C@@]12CO[C@@H](O)[C@@H]1C(C)(C)[C@@H](O)C[C@@H]2OC3=O [ENEMIN] showed an IC50 (SW480 [1]) of over 40 µM, an IC50 (HL-60) of over 40 µM and an IC50 (A549) of over 40 µM. The IC50 (MCF7) was over 40 µM and the IC50 (SMMC-7721) was over 40 µM.
Compound CC(=O)O[C@H]1C(=O)[C@@]2(C)[C@H]([C@H](OC(=O)c3ccccc3)[C@]3(O)C[C@H](OC(=O)[C@H](O)[C@@H](NC(=O)c4ccccc4)c4ccccc4)C(C)=C1C3(C)C)[C@]1(OC(C)=O)CO[C@@H]1C[C@@H]2O [PACLITAXEL] has an IC50 (SW480 [1]) of under 0.008 µM, an IC50 (HL-60) of under 0.008 µM and an IC50 (A549) of under 0.008 µM. It also gave an IC50 (MCF7) of under 0.008 µM and an IC50 (SMMC-7721) of under 0.008 µM.
CC1(C)[C@H](O)C[C@@H]2OC(=O)[C@@]34C[C@@H](C[C@@H](O)[C@H]3[C@]23CO[C@@H](O)[C@H]13)[C@](C)(O)C4=O showed an IC50 (SW480 [1]) of over 40 µM, an IC50 (HL-60) of over 40 µM and an IC50 (A549) of over 40 µM. The IC50 (MCF7) was over 40 µM and the IC50 (SMMC-7721) was over 40 µM.
In the case of C=C1C(=O)[C@]23C[C@H]1C[C@@H](O)[C@H]2[C@@]12CO[C@@H](O)[C@@H]1C(C)(C)CC[C@@H]2OC3=O [NODOSIN], the IC50 (SW480 [1]) is reported as 12.1 µM, the IC50 (RAW264.7) is reported as 18.4 µM and the IC50 (HL-60) is reported as 15 µM. It also gave an IC50 (A549) of over 40 µM, an IC50 (MCF7) of 23.5 µM and an IC50 (SMMC-7721) of 27 µM.
With C=C1C(=O)[C@]23C[C@H]1CC[C@H]2[C@@]12CO[C@@H](O)[C@@H]1C(C)(C)CC[C@@H]2OC3=O the IC50 (SW480 [1]) was 1 µM, the IC50 (RAW264.7) was 2.2 µM and the IC50 (HL-60) was 2.8 µM. For the same compound, the IC50 (A549) was 3.2 µM, the IC50 (MCF7) was 2.6 µM and the “Ratio IC50” value (SW480 [2]) was 15. For the same compound, the IC50 (SMMC-7721) was 3.5 µM.
C=C1C(=O)[C@]23C[C@H]1C[C@@H](O)[C@H]2[C@]12CO[C@@H]4OC[C@](C)(CC[C@@H]1OC3=O)[C@@H]42 [SCULPONEATIN A] gave an IC50 (SW480 [1]) of 3.5 µM, an IC50 (RAW264.7) of 9.1 µM and an IC50 (HL-60) of 12.7 µM. It also gave an IC50 (A549) of 17.1 µM, an IC50 (MCF7) of 15 µM and an IC50 (SMMC-7721) of 15.2 µM.
C=C1[C@@H](O)[C@]23C[C@@]1(O)C[C@@H](O)[C@H]2[C@]12CO[C@@H]4OC[C@](C)(CC[C@@H]1OC3=O)[C@@H]42 gave an IC50 (SW480 [1]) of over 40 µM, an IC50 (HL-60) of over 40 µM and an IC50 (A549) of over 40 µM. It also gave an IC50 (MCF7) of over 40 µM and an IC50 (SMMC-7721) of over 40 µM.
Work on C=C1C(=O)[C@]23C[C@H]1C[C@H](O)[C@H]2[C@@]12CO[C@@H](O)[C@@H]1C(C)(C)CC[C@@H]2OC3=O [EPINODOSIN] yielded an IC50 (SW480 [1]) of over 40 µM, an IC50 (HL-60) of over 40 µM and an IC50 (A549) of over 40 µM. The IC50 (MCF7) was over 40 µM and the IC50 (SMMC-7721) was over 40 µM.
Work on C=C1[C@@H]2C[C@@H](O)[C@@H]3[C@](C2)(C(=O)O[C@H]2CC[C@@]4(C)CO[C@H]5OC[C@]23[C@H]54)[C@@H]1O [SCULPONEATIN B] yielded an IC50 (SW480 [1]) of over 40 µM, an IC50 (HL-60) of over 40 µM and an IC50 (A549) of over 40 µM. For the same compound, the IC50 (MCF7) was over 40 µM and the IC50 (SMMC-7721) was over 40 µM.
